From PubChem
YB-1_expr_inh – YB-1 expression inhibition; U2OS, qRT-PCR YB-1 vs CDIP delta delta Cp, 16 h; active compounds read high; zero = DMSO, each unit about twofold; AID 434959; delta delta Cp (YB-1 minus CDIP) (test concentration not listed); 30,000 compounds, 0.37% hits;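 active means delta delta Cp rounded down to an integer at or above 3, about 3 SD of DMSO wells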;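 further: higher means less YB-1 transcript or more CDIP transcript relative to DMSO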
T_cruzi_HTS – blocks T. cruzi growth inside host cells. intracellular Trypanosoma cruzi in host cells, plate reader. activity score (inhibition), % at 5.01 µM. 22,000 compounds, 4.9% hits; in the data active means activity score above about 55%;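 further: parasites and compound incubated about four days before reading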
INS-1E_ATP_HTS – preserves ATP levels in cytokine-treated INS-1E cells; INS-1E cytokine-induced death, ATP luminescence, 48 h; normalised: neutral wells 0, positive control 100; protection from cytokine-induced ATP loss, % at 10 µM; 20,000 compounds, 0.1% hits; AID 488910;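 active means mean replicate protection from cytokine-induced ATP loss at least 50% and at least 75% of replicates each reaching 50%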
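assay system = INS-1E rat insulinoma cells | amount = 8000 cells per well | medium = phenol-red-free RPMI with 5% fetal bovine serum | doses = one compound concentration, pin transfer | timing = 48 h cytokine plus compound treatment, 10 min reagent incubation | also added = IL-1β, TNF-α and IFN-γ cytokine mix | signal = CellTiter-Glo luminescence measuring cellular ATP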
A number is an active result; – = inactive; · = no result shown. This excerpt belongs to a sample that is enriched for hits.

SMILES YB-1_expr_inh T_cruzi_HTS INS-1E_ATP_HTS
C[C@@H]1CN([C@H](C)CO)C(=O)c2cccc(NC(=O)c3ccc(-c4nccs4)cc3)c2O[C@H]1CN(C)Cc1ccccc1 – – –
COCc1cc(=O)[nH]c(SCC(=O)C(C)(C)C)n1 – · ·
C[C@@H]1CN([C@H](C)CO)C(=O)c2cc(NS(=O)(=O)c3ccc(Cl)cc3)ccc2O[C@@H]1CN(C)Cc1ccc(Oc2ccccc2)cc1 – – –
CCOC(=O)c1cnc(N2CCOCC2)nc1N – · ·
Cc1nn(-c2cc(Cl)ccc2Cl)c(N)c1-c1nc(-c2ccccc2)cs1 – · ·
C[C@H](CO)N1C[C@H](C)[C@H](CN(C)Cc2ccccc2)Oc2c(NC(=O)c3ccncc3)cccc2C1=O – 81 –
